Laboratory results as given in ChEMBL document CHEMBL1124391, “Structure-activity relationships of novel vasopressin antagonists containing C-terminal diaminoalkanes and (aminoalkyl)guanidines” (J Med Chem, 1989).
Numbered stars: 1 amine (or outer) side, 2 acyl side, 3 side chain; on linkers, the order of the positions; unused ones are H or OH. Bridge positions count the residues as written; N and C are the ends. Square brackets hold non-standard residues; d marks the D form. Peptide text beside a SMILES is read from it. * marks the point of attachment. X1 = O=C(CC1(S[*:2])CCCCC1)[*:1]; Agmatine = N=C(N)NCCCCN*

What was measured:
Vasopressin V2 receptor [1] = molecular target: Vasopressin V2 receptor (Sus scrofa, UniProt P32307); assay: Inhibition constant for vasopressin-stimulated adenylate cyclase of medullary membranes of pig kidney
How it was run: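 Antagonism measured on pig renal medullary membranes as inhibition of LVP-stimulated adenylate cyclase, expressed as inhibition constant Ki. Each determination averages triplicate tests, and the value averages (n) determinations.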

Vasopressin V2 receptor [2] = molecular target: Vasopressin V2 receptor (Homo sapiens, UniProt P30518); assay: Inhibition constant for vasopressin-stimulated adenylate cyclase of medullary membranes of human kidney
How it was run: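 Human renal medullary membrane preparations used. Antagonism measured as inhibition of LVP-stimulated adenylate cyclase, expressed as Ki. Only selected analogues tested. Each determination averages triplicate tests, and the value averages (n) determinations.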

[3] = molecular target: Vasopressin V2 receptor (Sus scrofa) (UniProt P32307); assay: Inhibition constant for [3H]LVP binding to medullary membranes of pig kidney; format: tissue-based
How it was run: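 V2 receptor affinity measured on pig renal medullary membranes by competition with tritiated LVP, expressed as Kbind. Each determination averages triplicate tests, and the value averages (n) determinations.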

[4] = molecular target: Vasopressin V2 receptor (Rattus norvegicus) (UniProt Q00788); assay: Dose required to lower urine osmolality to 300 mOsm/kg in rat
How it was run: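 Male rats deprived of food and water overnight to reach a stable hydropenic state (raised plasma vasopressin, urine osmolality ≈1500 mOsm/kg H2O). Antagonist given at varying doses to groups of four rats. Urine volume and osmolality measured. The value is the dose that brings urine osmolality down to 300 mOsm/kg. Each determination averages four rats, and the reported value averages (n) determinations.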

Chain of Vasopressin V2 receptor (Homo sapiens, UniProt P30518) (P30518 whole entry): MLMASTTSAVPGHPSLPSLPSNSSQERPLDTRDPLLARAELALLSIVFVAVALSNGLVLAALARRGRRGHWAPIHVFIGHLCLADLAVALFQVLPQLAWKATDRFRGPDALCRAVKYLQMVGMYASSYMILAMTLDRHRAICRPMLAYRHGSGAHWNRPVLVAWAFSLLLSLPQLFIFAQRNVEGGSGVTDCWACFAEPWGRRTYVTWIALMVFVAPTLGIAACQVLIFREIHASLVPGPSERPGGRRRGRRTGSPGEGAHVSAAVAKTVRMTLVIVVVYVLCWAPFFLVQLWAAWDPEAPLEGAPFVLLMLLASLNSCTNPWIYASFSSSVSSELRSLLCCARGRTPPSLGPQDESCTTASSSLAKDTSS
Chain of Vasopressin V2 receptor (Rattus norvegicus) (Q00788 whole entry): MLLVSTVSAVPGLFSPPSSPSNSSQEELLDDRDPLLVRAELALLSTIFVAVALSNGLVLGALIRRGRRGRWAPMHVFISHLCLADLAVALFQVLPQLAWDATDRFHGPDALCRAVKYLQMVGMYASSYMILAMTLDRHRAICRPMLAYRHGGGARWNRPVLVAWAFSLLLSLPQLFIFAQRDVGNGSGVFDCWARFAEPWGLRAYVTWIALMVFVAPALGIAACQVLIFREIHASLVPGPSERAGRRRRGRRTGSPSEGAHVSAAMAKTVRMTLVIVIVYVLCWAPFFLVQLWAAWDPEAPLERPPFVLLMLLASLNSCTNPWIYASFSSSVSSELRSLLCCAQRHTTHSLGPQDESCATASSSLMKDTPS
Chain of Vasopressin V2 receptor (Sus scrofa, UniProt P32307) (P32307 whole entry): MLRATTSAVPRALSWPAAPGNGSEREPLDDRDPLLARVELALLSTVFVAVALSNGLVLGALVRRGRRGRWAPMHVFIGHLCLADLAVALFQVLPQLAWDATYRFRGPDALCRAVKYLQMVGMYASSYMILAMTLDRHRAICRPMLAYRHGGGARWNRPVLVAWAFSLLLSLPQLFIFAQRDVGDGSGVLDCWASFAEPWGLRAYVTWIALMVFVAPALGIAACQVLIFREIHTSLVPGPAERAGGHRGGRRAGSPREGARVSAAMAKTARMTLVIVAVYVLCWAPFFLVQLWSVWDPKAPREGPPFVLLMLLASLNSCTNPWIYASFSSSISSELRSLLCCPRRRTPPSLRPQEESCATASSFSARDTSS
Chain of Vasopressin V2 receptor (Sus scrofa) (P32307 whole entry): as above

Row | Structure (SMILES) | Ki (Vasopressin V2 receptor [1]) | Ki (Vasopressin V2 receptor [2]) | K bind [3] | ED300 [4]
1 | CCOc1ccc(C[C@H]2NC(=O)CC3(CCCCC3)SSC[C@@H](C(=O)N3CCC[C@H]3C(=O)NCCCCN=C(N)N)NC(=O)[C@H](CC(N)=O)NC(=O)[C@H](C(C)C)NC(=O)[C@H](Cc3ccccc3)NC2=O)cc1 ([dY](Et)FVNCP-Agmatine; linker N-5 via X1) | 6 nM | 3.7 nM |  | 
2 | CCOc1ccc(C[C@H]2NC(=O)CC3(CCCCC3)SSC[C@H](C(=O)N[C@H](CCCCN)C(N)=O)NC(=O)[C@@H](CC(N)=O)NC(=O)[C@H](C(C)C)NC(=O)[C@@H](Cc3ccccc3)NC2=O)cc1 |  | 3.3 nM | 26 nM | 59 µg/kg
